Four compounds from ChEMBL document CHEMBL2424622, “Development of amino-pyrimidine inhibitors of c-Jun N-terminal kinase (JNK): kinase profiling guided optimization of a 1,2,3-benzotriazole lead” (Bioorg Med Chem Lett, 2013) can be followed below.

Test [1] concerns the target Aurora kinase B (Homo sapiens) (UniProt Q96GD4). Kind of test: Competitive binding affinity to AURKB (unknown origin) at 10 uM in presence of ATP relative to control. In a few lines:
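In vitro ATP-site competition binding assay across a diverse panel of 128 kinases, with each compound tested at a single concentration. Kinase binding is expressed relative to control.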

In test [2] the target is T1, Protein kinase C epsilon type (Homo sapiens) (UniProt Q02156).
T1 sequence (whole entry): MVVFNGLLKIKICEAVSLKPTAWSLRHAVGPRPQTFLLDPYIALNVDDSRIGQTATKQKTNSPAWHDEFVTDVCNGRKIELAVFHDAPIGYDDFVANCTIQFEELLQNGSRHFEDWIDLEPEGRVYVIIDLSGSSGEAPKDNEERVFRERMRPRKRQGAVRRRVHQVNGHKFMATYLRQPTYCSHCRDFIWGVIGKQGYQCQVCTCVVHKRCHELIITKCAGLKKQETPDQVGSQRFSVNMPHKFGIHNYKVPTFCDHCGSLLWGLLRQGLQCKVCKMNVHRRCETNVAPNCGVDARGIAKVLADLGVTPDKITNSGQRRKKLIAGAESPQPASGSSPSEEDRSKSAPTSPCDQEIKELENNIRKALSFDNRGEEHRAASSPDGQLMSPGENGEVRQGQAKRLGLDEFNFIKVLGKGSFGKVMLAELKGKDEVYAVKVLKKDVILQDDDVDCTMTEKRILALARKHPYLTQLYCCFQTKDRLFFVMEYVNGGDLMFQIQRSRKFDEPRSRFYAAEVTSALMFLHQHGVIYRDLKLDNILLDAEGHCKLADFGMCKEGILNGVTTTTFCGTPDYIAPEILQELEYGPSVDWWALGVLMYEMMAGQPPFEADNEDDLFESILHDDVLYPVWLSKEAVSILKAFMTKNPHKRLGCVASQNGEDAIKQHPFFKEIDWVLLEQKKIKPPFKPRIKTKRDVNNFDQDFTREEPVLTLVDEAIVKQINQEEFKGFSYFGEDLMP
Kind of test: Competitive binding affinity to PRKCE (unknown origin) at 10 uM in presence of ATP relative to control.

The species named for the next test is Homo sapiens. Kind of test: Competitive binding affinity to EGFR L747 to S752 deletion mutant, P753S mutant (unknown origin) at 10 uM in presence of ATP relative to control.
Test [3] deals with T2, Serine/threonine-protein kinase DCLK2 (Homo sapiens) (UniProt Q8N568).
T2 sequence (whole entry): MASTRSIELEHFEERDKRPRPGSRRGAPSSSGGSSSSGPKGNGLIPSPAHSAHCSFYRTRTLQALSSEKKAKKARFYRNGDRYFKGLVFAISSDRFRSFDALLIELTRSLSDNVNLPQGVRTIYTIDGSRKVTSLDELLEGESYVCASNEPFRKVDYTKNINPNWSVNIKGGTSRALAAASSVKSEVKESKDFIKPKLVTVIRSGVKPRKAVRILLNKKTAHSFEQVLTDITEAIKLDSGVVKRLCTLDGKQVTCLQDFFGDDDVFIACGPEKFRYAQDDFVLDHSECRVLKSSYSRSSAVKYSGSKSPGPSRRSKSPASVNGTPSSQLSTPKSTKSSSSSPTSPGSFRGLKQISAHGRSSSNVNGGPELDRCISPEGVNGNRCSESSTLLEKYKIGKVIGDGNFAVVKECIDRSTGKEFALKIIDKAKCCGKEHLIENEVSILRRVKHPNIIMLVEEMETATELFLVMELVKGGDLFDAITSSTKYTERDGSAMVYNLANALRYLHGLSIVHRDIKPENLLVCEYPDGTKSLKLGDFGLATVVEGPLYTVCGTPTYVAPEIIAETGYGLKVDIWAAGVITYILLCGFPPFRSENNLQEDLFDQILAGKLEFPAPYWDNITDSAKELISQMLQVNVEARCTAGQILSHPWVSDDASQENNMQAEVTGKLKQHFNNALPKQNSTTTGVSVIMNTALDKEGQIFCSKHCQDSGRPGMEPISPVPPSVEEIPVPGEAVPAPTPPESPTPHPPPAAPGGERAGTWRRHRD
Description: Competitive binding affinity to DCAMKL2 (unknown origin) at 10 uM in presence of ATP relative to control.

For test [4], the target named is RAC-gamma serine/threonine-protein kinase (Homo sapiens) (UniProt Q9Y243). Kind of test: Competitive binding affinity to AKT3 (unknown origin) at 10 uM in presence of ATP relative to control.
The target of test [5] is Proto-oncogene tyrosine-protein kinase receptor Ret (Homo sapiens) (UniProt P07949). Description: Competitive binding affinity to RET (unknown origin) at 10 uM in presence of ATP relative to control.
Test [6] addresses Serine/threonine-protein kinase MRCK beta (Homo sapiens) (UniProt Q9Y5S2). Description: Competitive binding affinity to MRCKB (unknown origin) at 10 uM in presence of ATP relative to control.
The subject of test [7] is Phosphatidylinositol 4,5-bisphosphate 3-kinase catalytic subunit alpha isoform (Homo sapiens), P42336 [E545K]. Description: Competitive binding affinity to PIK3CA E545K mutant (unknown origin) at 10 uM in presence of ATP relative to control.
For test [8], the target named is Serine/threonine-protein kinase SIK2 (Homo sapiens) (UniProt Q9H0K1). Kind of test: Competitive binding affinity to SNF1LK2 (unknown origin) at 10 uM in presence of ATP relative to control.
In test [9] the target is Protein kinase C delta type (Homo sapiens) (UniProt Q05655). Description: Competitive binding affinity to PRKCD (unknown origin) at 10 uM in presence of ATP relative to control.
For test [10], the target named is T3, Calcium/calmodulin-dependent protein kinase type IV (Homo sapiens) (UniProt Q16566).
T3 sequence (whole entry): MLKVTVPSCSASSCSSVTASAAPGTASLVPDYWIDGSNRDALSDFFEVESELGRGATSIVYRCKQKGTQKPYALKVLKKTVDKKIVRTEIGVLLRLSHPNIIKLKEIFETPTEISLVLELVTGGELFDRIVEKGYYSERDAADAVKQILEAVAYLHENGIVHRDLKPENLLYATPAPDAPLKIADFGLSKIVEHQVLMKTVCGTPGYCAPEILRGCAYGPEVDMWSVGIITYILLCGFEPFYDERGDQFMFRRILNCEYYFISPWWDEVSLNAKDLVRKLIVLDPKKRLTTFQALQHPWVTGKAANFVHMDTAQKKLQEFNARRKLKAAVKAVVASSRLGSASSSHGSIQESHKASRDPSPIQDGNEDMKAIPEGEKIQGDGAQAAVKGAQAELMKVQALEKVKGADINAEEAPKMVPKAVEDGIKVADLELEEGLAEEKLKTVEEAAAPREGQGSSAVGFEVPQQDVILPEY
Description: Competitive binding affinity to CAMK4 (unknown origin) at 10 uM in presence of ATP relative to control.

In test [11] the target is Ribosomal protein S6 kinase alpha-6 (Homo sapiens) (UniProt Q9UK32). Kind of test: Competitive binding affinity to RPS6KA6 kinase domain 1 (unknown origin) at 10 uM in presence of ATP relative to control.

The inhibition is how much of the control response was suppressed.

Some results are limits rather than exact numbers.

Sequence of Serine/threonine-protein kinase MRCK beta (Homo sapiens) (Q9Y5S2 whole entry, canonical isoform): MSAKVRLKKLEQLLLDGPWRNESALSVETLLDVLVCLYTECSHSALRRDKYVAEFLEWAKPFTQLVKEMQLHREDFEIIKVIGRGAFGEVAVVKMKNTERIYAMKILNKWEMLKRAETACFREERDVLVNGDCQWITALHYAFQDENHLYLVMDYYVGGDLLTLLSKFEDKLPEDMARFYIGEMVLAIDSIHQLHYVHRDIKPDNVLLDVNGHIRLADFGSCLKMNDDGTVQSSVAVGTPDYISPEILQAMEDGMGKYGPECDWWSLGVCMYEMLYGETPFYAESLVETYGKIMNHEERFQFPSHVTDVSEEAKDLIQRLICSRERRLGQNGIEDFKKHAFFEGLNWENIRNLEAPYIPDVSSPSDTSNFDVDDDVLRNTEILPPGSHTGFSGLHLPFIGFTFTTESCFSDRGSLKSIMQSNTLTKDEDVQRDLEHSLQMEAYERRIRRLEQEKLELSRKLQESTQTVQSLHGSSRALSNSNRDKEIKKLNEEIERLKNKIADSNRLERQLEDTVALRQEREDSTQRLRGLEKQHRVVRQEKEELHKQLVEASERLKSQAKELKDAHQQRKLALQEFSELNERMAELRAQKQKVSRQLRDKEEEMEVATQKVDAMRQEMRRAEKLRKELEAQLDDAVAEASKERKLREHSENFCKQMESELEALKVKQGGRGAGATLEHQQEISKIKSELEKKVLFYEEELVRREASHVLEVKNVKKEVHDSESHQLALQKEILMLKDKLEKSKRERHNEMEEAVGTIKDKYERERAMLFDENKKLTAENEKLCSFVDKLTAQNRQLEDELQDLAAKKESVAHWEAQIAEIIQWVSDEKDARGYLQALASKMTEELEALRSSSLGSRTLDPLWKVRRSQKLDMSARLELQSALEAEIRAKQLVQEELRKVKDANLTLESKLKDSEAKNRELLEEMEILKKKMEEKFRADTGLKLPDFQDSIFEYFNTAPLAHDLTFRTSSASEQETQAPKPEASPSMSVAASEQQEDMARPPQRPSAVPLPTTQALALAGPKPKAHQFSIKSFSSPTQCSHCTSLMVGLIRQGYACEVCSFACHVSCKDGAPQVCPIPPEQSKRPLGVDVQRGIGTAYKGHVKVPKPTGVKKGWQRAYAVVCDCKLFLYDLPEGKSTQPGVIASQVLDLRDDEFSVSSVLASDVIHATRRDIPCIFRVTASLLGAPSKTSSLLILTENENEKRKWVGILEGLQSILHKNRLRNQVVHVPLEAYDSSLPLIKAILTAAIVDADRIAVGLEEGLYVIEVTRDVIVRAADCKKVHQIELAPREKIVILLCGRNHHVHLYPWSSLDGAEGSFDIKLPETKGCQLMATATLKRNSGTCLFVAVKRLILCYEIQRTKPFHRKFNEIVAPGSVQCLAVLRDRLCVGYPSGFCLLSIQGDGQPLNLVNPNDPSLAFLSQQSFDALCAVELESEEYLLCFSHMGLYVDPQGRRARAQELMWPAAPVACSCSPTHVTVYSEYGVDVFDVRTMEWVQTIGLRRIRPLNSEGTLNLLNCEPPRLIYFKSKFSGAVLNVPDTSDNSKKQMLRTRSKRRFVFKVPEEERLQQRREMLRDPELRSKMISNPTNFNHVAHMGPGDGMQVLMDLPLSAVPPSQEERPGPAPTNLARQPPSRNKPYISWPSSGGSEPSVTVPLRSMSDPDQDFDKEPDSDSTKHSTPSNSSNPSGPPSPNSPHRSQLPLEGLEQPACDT
Sequence of Serine/threonine-protein kinase SIK2 (Homo sapiens) (Q9H0K1 whole entry, looked up): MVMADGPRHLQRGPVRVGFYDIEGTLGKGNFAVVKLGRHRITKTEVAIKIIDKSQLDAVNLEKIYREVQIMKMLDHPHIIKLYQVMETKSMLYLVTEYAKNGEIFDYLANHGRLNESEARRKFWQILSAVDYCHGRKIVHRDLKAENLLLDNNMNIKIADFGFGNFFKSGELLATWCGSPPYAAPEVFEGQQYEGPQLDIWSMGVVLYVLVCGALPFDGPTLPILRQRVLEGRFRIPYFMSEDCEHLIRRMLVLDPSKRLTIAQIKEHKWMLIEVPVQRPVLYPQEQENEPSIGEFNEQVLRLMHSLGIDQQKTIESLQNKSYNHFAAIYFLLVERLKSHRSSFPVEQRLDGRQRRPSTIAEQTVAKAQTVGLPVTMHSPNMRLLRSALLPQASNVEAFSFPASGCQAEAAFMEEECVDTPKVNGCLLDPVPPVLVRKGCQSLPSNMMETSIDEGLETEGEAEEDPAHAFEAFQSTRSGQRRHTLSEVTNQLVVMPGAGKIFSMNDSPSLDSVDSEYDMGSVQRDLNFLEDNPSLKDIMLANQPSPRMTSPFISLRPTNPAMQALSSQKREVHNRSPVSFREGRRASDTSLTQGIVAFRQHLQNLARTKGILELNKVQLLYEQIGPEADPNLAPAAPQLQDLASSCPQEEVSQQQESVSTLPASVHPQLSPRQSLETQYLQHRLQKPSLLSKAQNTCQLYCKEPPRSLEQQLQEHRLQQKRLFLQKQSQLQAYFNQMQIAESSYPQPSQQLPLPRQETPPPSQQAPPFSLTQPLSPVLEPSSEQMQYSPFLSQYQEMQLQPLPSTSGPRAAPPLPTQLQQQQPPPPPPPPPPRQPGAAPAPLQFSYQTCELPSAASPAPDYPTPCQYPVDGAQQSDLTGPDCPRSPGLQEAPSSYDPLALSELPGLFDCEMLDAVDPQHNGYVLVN
Sequence of Ribosomal protein S6 kinase alpha-6 (Homo sapiens) (Q9UK32 whole entry, the tested form may be a part): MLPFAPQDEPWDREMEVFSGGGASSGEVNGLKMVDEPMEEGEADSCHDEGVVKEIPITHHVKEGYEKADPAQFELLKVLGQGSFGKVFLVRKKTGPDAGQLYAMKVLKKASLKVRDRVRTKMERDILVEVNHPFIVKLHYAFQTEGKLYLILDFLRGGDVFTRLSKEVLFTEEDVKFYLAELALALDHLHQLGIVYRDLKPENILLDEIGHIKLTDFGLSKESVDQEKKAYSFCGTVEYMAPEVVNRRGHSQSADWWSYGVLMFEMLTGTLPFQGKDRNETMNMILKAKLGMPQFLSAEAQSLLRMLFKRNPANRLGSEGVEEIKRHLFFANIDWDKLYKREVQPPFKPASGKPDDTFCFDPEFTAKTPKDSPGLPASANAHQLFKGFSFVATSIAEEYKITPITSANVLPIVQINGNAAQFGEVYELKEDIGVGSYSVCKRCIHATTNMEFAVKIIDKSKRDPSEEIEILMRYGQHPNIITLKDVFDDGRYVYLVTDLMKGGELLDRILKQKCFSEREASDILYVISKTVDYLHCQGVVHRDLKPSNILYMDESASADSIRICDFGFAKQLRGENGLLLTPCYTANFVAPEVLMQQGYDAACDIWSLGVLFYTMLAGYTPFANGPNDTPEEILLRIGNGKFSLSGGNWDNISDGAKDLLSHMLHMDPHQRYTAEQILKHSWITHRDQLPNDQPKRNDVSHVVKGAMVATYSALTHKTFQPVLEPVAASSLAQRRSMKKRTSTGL
Sequence of Proto-oncogene tyrosine-protein kinase receptor Ret (Homo sapiens) (P07949 whole entry): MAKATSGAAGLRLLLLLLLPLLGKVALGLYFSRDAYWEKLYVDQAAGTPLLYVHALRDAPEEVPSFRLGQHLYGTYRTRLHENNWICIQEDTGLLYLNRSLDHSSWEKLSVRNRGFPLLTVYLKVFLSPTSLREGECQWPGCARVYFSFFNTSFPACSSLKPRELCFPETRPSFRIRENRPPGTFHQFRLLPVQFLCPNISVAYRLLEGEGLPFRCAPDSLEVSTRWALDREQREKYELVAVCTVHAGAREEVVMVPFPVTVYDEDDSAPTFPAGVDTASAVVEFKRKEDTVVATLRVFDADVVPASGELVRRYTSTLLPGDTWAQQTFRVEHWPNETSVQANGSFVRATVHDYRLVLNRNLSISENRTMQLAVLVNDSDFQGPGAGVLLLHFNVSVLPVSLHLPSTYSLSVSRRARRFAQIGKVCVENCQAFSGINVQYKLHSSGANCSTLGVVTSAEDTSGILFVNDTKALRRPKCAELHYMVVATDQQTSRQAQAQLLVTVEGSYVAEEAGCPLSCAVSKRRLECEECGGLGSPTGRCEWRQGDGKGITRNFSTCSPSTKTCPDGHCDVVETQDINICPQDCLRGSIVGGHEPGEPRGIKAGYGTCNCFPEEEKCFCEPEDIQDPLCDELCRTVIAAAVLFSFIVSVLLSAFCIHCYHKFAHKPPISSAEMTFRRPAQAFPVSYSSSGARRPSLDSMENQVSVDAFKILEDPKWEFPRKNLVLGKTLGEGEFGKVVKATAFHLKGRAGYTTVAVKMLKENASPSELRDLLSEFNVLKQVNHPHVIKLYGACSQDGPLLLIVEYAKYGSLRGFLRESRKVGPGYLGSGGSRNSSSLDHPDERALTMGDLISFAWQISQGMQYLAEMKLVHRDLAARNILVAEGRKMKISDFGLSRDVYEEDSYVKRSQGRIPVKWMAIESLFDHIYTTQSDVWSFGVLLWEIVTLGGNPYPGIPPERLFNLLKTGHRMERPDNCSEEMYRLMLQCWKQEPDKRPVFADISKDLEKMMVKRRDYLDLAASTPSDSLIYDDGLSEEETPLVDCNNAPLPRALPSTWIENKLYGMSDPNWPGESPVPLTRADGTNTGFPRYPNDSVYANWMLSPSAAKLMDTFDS
Sequence of Aurora kinase B (Homo sapiens) (Q96GD4 whole entry): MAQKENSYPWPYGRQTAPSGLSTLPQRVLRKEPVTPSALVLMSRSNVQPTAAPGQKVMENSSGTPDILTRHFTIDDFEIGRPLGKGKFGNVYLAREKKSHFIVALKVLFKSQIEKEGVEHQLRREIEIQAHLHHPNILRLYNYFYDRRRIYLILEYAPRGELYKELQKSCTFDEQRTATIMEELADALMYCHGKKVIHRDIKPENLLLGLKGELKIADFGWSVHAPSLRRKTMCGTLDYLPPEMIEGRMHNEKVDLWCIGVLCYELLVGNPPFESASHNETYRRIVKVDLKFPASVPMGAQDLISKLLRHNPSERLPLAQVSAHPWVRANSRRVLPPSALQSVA

Consider `O[C@H]1CC[C@H](Nc2nccc(-n3ccc4ccccc43)n2)CC1`, for which the inhibition (in test [1]; in test [2]; in the test listed under Homo sapiens; in test [3]; in test [4]; in test [5]) was < 50% in each case. In addition, the inhibition in test [6], in test [7], in [8], in test [9], in test [10] and in [11] was < 50% throughout.
Regarding `O[C@H]1CC[C@H](Nc2nccc(-n3ncc4ccccc43)n2)CC1`, the inhibition (in test [1]; in test [2]; in the test listed under Homo sapiens; in test [3]; in test [4]; in test [5]) was < 50% throughout. In addition, the inhibition was < 50% in [6]; 82% in [7]; < 50% in test [8]; < 50% in [9]; < 50% in test [10]; < 50% in test [11].
For `O[C@H]1CC[C@H](Nc2nccc(-c3n[nH]c4ccccc34)n2)CC1`, the inhibition in test [1] is 91%; in the test listed under Homo sapiens it was < 50%; in test [4] it was < 50%; in test [5], 94%; in [11] it was 79%.
`O[C@H]1CC[C@H](Nc2nccc(-n3nnc4ccccc43)n2)CC1`: the inhibition was 68% in test [1]; < 50% in test [2]; < 50% in the test listed under Homo sapiens; < 50% in [3]; < 50% in [4]; < 50% in test [5]. Besides, the inhibition in [6] is < 50%; in [7], 88%; in test [8], 73%; in test [9] it was < 50%; in test [10], 72%; in test [11], < 50%.
